Compound activity (PubChem BioAssay)
Shown are actives, neighbours in structure and some others; about 4.8% of the full set was active somewhere.
PAFAH2 inh = inhibitors of human PAFAH2. inhibition, % at 3.39 µM. actives 0.99% (n = 340,000). Q99487. recombinant PAFAH2, FP-rhodamine activity probe, fluorescence polarization;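 active means inhibition above the mean over all tested compounds plus 3 SD, cut at about 30% in these data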;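 further: inhibitors block probe labeling of enzyme so polarization drops; 0% = enzyme with DMSO and 100% = wells lacking PAFAH2 protein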
UCH37 DUB inh = inhibitors of human deubiquitinating enzyme UCH37 | purified proteasome/UCH37, Ub-AMC cleavage fluorescence | inhibition, % (no concentration beside the values) | actives 0.33% (n = 330,000) | Q9Y5K5;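 active means mean inhibition over replicate wells above about 20%, limit read from the data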;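 further: 0% = compound-free wells with enzyme and 100% = wells lacking proteasome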
Target sequence (Q9Y5K5 whole entry, looked up): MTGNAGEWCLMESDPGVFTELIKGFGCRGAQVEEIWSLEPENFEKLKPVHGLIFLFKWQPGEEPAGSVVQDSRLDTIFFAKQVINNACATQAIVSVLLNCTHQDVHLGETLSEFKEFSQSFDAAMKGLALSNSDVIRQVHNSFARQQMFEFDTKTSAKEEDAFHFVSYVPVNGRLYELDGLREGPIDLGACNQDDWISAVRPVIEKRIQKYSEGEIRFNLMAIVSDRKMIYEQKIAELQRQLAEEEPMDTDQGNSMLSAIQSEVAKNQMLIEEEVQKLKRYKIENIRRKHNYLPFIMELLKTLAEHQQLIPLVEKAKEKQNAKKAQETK
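Signal – fluorescence, ex 355 nm, em 460 nm · System – Proteasome-bound UCH37 · Input – 0.15 nM proteasome as dispensed · Timing – 30 min preincubation with enzyme, 25 min cleavage at room temperature · Read-out basis – percent inhibition of cleavage signal versus uninhibited and no-proteasome wells · Medium – Tris-HCl pH 7.4 with ATP-MgCl2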
pPAFAH FP inh = pPAFAH (human) enzyme inhibition; Q13093; AID 463082; inhibition, % at 3.39 µM; actives 1.5% (n = 330,000); recombinant pPAFAH, FP-rhodamine probe fluorescence polarization;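 active means inhibition above the mean inhibition across the screen plus 3 SD, cut at about 25% in these data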;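 further: inhibitors block binding of the rhodamine activity-based probe so polarization drops; 0% = enzyme with DMSO and 100% = wells lacking pPAFAH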
NR3A LBD binder = modulators (binders) of human NR3A ligand-binding domain | NR3A LBD differential scanning fluorimetry, Tm shift; 0% = protein alone, 100% = glycine-bound protein | AID 1259313 | Tm shift relative to glycine control, % at 25 µM | actives 2.5% (n = 340,000);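 active means melting temperature shift of at least 10% of the positive control shift, at one fixed dose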
PAFAH1B2 inh = blocks human PAF acetylhydrolase 1b catalytic subunit 2. P68402. recombinant PAFAH1B2, FP-rhodamine activity probe, fluorescence polarization. inhibition, % at 3.39 µM. actives 1.2% (n = 340,000);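 active means inhibition above the mean of all tested compounds plus 3 SD, cut at about 24% in these data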;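 further: 0% = enzyme with DMSO and 100% = wells lacking PAFAH1B2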
Target sequence (P68402 whole entry, looked up): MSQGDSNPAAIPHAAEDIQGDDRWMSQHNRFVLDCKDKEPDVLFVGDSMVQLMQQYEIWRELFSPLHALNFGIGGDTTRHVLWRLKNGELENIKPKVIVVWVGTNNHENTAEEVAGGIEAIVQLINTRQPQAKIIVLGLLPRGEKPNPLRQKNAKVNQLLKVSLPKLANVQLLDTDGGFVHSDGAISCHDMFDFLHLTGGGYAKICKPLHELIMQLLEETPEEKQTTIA
PAFAH1B3 FP inh = blocks human PAF acetylhydrolase 1B catalytic subunit 3 | actives 0.28% (n = 340,000) | recombinant PAFAH1B3, FP-rhodamine probe, fluorescence polarization | AID 492972 | inhibition, % at 3.39 µM | Q15102;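 active means inhibition above the screen-wide average of all tested compounds plus 3 SD, cut at about 25% in these data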;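 further: 0% = enzyme with DMSO only and 100% = wells lacking PAFAH1B3 protein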
pPAFAH confirm = pPAFAH (human) inhibition, confirmed; shares compounds with pPAFAH FP inh; recombinant pPAFAH, FP-Rh probe fluorescence polarization; inhibition, % at 3.39 µM; actives 72% (n = 2,300); AID 463230;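 active means mean inhibition of the triplicate above the hit cutoff set for the earlier primary screen, cut at about 25% in these data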;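 further: 0% = enzyme with DMSO and 100% = wells lacking pPAFAH enzyme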
* hit, by the source's call.

What do the screens show for `C/C(=N\NC(=O)c1cc2ccccc2cc1O)c1ccc2c(c1)OCO2`?
PAFAH2 inh: 8.9; pPAFAH FP inh: 54.7*; NR3A LBD binder: 7.7; PAFAH1B2 inh: 7.2; PAFAH1B3 FP inh: -1.8; pPAFAH confirm: 6.2

Results for Cc1nc(-c2ccccc2)sc1C(=O)Nc1ccc(S(N)(=O)=O)cc1 ?
PAFAH2 inh: 3.7; UCH37 DUB inh: -5.4; pPAFAH FP inh: 45.6*; NR3A LBD binder: 11.8*; PAFAH1B2 inh: 3.9; PAFAH1B3 FP inh: 1.1; pPAFAH confirm: -7.0

What do the screens show for `O=C(Cn1c(=O)n(Cc2ccco2)c(=O)c2c3c(sc21)CCCCC3)c1ccccc1`?
PAFAH2 inh: 18.2; UCH37 DUB inh: 5.4; pPAFAH FP inh: 36.6*; NR3A LBD binder: -0.5; PAFAH1B2 inh: -0.6; PAFAH1B3 FP inh: 0.9; pPAFAH confirm: 10.7

Results for COc1cc(C=C2C(=O)OC(c3ccccc3)OC2=O)cc(Br)c1O (centres undefined) ?
PAFAH2 inh: 7.3; UCH37 DUB inh: 9.7; pPAFAH FP inh: 5.0; NR3A LBD binder: 4.6; PAFAH1B2 inh: 0.1; PAFAH1B3 FP inh: -2.6

What do the screens show for `C=CCN=C(NC#N)SCC(=O)c1cccc(OC)c1`?
PAFAH2 inh: -0.1; UCH37 DUB inh: 6.9; pPAFAH FP inh: 60.9*; NR3A LBD binder: 0.5; PAFAH1B2 inh: 4.2; PAFAH1B3 FP inh: 16.0; pPAFAH confirm: 10.3

Results for CCCn1c(C)c(C(=O)OCC)c(O)c(-c2ccccc2)c1=O ?
UCH37 DUB inh: 4.7; pPAFAH FP inh: -6.1; NR3A LBD binder: -0.2

How did O=C1CCCCCCCCCCC(=NO)CCCO1 do in these assays?
UCH37 DUB inh: 4.8

Results for N#C/C(=C(/O)c1ccc2c(c1)OCO2)c1nc2cc(C(F)(F)F)ccc2s1 ?
PAFAH2 inh: 19.0; pPAFAH FP inh: 38.4*; NR3A LBD binder: 3.9; PAFAH1B2 inh: 88.5*; PAFAH1B3 FP inh: 11.0; pPAFAH confirm: 60.5*

Results for CCOc1cc(CNc2ccc(O)cc2)cc(Br)c1OCc1ccccc1F ?
PAFAH2 inh: 8.4; UCH37 DUB inh: 0.8; pPAFAH FP inh: 43.4*; NR3A LBD binder: -0.1; PAFAH1B2 inh: 5.8; PAFAH1B3 FP inh: 18.1; pPAFAH confirm: 19.7

How did N#CCN(CC#N)C(=O)C1c2ccccc2Oc2ccccc21 do in these assays?
PAFAH2 inh: 5.2; pPAFAH FP inh: 62.2*; NR3A LBD binder: 0.3; PAFAH1B2 inh: 1.9; PAFAH1B3 FP inh: 12.3; pPAFAH confirm: 2.6

Results for CN(CC(=O)Nc1ccc(Cl)cc1)C(=O)c1ccc(-n2cncn2)c([N+](=O)[O-])c1 ?
PAFAH2 inh: 2.7; UCH37 DUB inh: -0.6; pPAFAH FP inh: 71.2*; NR3A LBD binder: 1.5; PAFAH1B2 inh: 4.1; PAFAH1B3 FP inh: -6.6; pPAFAH confirm: 0.1

What do the screens show for `CCC1(CC)Cc2ccccc2C2=C(C(=O)N3CCCCC3)C(=O)C(=O)N21`?
PAFAH2 inh: 3.5; UCH37 DUB inh: 9.5; pPAFAH FP inh: 2.7; NR3A LBD binder: -0.3; PAFAH1B2 inh: 17.2; PAFAH1B3 FP inh: 3.5

What do the screens show for `Cc1ccnc(NCc2ccccc2O)c1`?
PAFAH2 inh: 4.0; pPAFAH FP inh: 41.3*; NR3A LBD binder: -0.7; PAFAH1B2 inh: 0.7; PAFAH1B3 FP inh: 7.5; pPAFAH confirm: 0.9

What do the screens show for `Cc1ccc(C(=O)O)cc1N1C(=O)c2cccc3c([N+](=O)[O-])ccc(c23)C1=O`?
PAFAH2 inh: 36.3*; pPAFAH FP inh: 36.0*; NR3A LBD binder: 3.5; PAFAH1B2 inh: 15.4; PAFAH1B3 FP inh: 40.8*; pPAFAH confirm: 8.9

What do the screens show for `COc1ccc(-c2nc(-c3ccccc3)[nH]c(=O)c2C#N)cc1`?
PAFAH2 inh: 3.7; UCH37 DUB inh: -232.8; pPAFAH FP inh: 52.1*; NR3A LBD binder: 2.9; PAFAH1B2 inh: -6.2; PAFAH1B3 FP inh: -5.6; pPAFAH confirm: 0.1

Results for CC1(C)CCC/C(=C\c2ccccc2)C1=O ?
PAFAH2 inh: 2.0; UCH37 DUB inh: 3.6; pPAFAH FP inh: 45.8*; NR3A LBD binder: -1.0; PAFAH1B2 inh: 3.1; PAFAH1B3 FP inh: 3.9; pPAFAH confirm: 7.8

What do the screens show for `CCc1nc(-c2ccc(-c3ccc(OC)cc3)nc2OC)no1`?
PAFAH2 inh: 1.7; UCH37 DUB inh: -88.7; pPAFAH FP inh: 3.3; NR3A LBD binder: 3.3; PAFAH1B2 inh: -4.6; PAFAH1B3 FP inh: 10.7

How did COc1ccc(CNc2cc(C)ccn2)c(O)c1 do in these assays?
PAFAH2 inh: -3.1; UCH37 DUB inh: 1.1; pPAFAH FP inh: 5.2; NR3A LBD binder: 3.8; PAFAH1B2 inh: 1.8; PAFAH1B3 FP inh: 10.4

Results for O=c1cc(-c2ccccc2)oc2cc(O)c(O)c(O)c12 ?
PAFAH2 inh: 21.9; UCH37 DUB inh: 9.5; pPAFAH FP inh: 55.6*; NR3A LBD binder: -17.1; PAFAH1B2 inh: 3.4; PAFAH1B3 FP inh: 16.8; pPAFAH confirm: 68.5*

How did O=C(Cc1ccccc1)NN=Cc1cc(Br)c(Br)o1 do in these assays?
UCH37 DUB inh: 0.4

What do the screens show for `Cc1ccc(C)c(Cn2nnc3c(=O)[nH]c(C4CCN(S(=O)(=O)c5ccc(S(=O)(=O)NC6CC6)cc5)CC4)nc32)c1`?
PAFAH2 inh: -28.5; UCH37 DUB inh: 3.9; pPAFAH FP inh: 41.8*; NR3A LBD binder: 12.1*; PAFAH1B2 inh: -6.4; PAFAH1B3 FP inh: -13.2; pPAFAH confirm: 46.5*

What do the screens show for `Cc1cc(=O)[nH]c2ccc(S(=O)(=O)Nc3ccc(O)cc3)cc12`?
PAFAH2 inh: 0.8; UCH37 DUB inh: 3.3; pPAFAH FP inh: -0.8; NR3A LBD binder: 1.2; PAFAH1B2 inh: 2.7; PAFAH1B3 FP inh: 7.2

What do the screens show for `CC1=Nc2ccccc2/C1=C/c1sc(=N)n(-c2nccs2)c1O`?
PAFAH2 inh: 24.1; UCH37 DUB inh: 2.8; pPAFAH FP inh: 55.7*; NR3A LBD binder: 1.5; PAFAH1B2 inh: 9.0; PAFAH1B3 FP inh: 15.8; pPAFAH confirm: 50.5*

What do the screens show for `C/C(=N\NC(=O)c1cc(O)ccc1O)c1cccc(NC(=O)c2ccc(Cl)cc2)c1`?
PAFAH2 inh: 8.7; pPAFAH FP inh: 46.2*; NR3A LBD binder: 5.2; PAFAH1B2 inh: 9.9; PAFAH1B3 FP inh: 18.3; pPAFAH confirm: 20.6

What do the screens show for `Cc1cc(C)n2nc(C(=O)NN=C/C=C/c3ccccc3)nc2n1`?
UCH37 DUB inh: 2.3

What do the screens show for `Cc1[nH]c2ccccc2c1/C=N/NC(=O)c1cccc(S(=O)(=O)Nc2cccc(C(F)(F)F)c2)c1`?
PAFAH2 inh: 12.1; pPAFAH FP inh: 39.7*; NR3A LBD binder: 28.0*; PAFAH1B2 inh: 34.5*; PAFAH1B3 FP inh: 43.1*; pPAFAH confirm: 40.1*

What do the screens show for `CC(C)C[C@H]1CN([C@@H](CC(C)C)CN2CCCC2CN2C(=S)NC[C@@H]2Cc2ccc(O)cc2)C(=S)N1CC1CCCCCC1` (some centres undefined)?
PAFAH2 inh: -4.9; NR3A LBD binder: 5.2; PAFAH1B2 inh: 3.8; PAFAH1B3 FP inh: 11.7
